Measurements taken from ChEMBL document CHEMBL4000256, “Light-Regulated NO Release as a Novel Strategy To Overcome Doxorubicin Multidrug Resistance” (ACS Med Chem Lett, 2017).
Active and inactive are the calls of the source. The rule behind the calls is not given here.

Tests used:
[1] = Induction of NO release in pH 7.4 PBS irradiated with 7 mW/cm2 light at 100 uM after 0.5 hrs by Griess assay
Procedure, shortened: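 Cell-free solution, 100 μM, in PBS (pH 7.4, 10 mM, 3% DMSO) irradiated at 400 nm (7 mW/cm2) for varying times. Nitrite generated is quantified by Griess assay.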

Homo sapiens = species on record: Homo sapiens; assay: Inhibition of Pgp in 7 mW/cm'2 irradiated human M14 cells assessed as nitration of tyrosine in pgp at 5 uM measured after 20 mins by immunoblotting
Procedure, shortened: (§1)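 M14 melanoma cells held 20 min at room temperature in PBS under 400 nm light (7 mW/cm2) with 5 μM compound, alone or with equimolar doxorubicin. Nitrated ABC transporters (Pgp, MRP1, MRP4, BCRP) detected by immunoblot.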

[2] = molecular target: T1, ATP-binding cassette sub-family C member 4 (Homo sapiens, UniProt O15439); assay: Inhibition of MRP4 in 7 mW/cm'2 irradiated human M14 cells assessed as nitration of tyrosine in MRP4 at 5 uM measured after 20 mins by immunoblotting; procedure, shortened: as §1
T1 sequence (O15439 whole entry): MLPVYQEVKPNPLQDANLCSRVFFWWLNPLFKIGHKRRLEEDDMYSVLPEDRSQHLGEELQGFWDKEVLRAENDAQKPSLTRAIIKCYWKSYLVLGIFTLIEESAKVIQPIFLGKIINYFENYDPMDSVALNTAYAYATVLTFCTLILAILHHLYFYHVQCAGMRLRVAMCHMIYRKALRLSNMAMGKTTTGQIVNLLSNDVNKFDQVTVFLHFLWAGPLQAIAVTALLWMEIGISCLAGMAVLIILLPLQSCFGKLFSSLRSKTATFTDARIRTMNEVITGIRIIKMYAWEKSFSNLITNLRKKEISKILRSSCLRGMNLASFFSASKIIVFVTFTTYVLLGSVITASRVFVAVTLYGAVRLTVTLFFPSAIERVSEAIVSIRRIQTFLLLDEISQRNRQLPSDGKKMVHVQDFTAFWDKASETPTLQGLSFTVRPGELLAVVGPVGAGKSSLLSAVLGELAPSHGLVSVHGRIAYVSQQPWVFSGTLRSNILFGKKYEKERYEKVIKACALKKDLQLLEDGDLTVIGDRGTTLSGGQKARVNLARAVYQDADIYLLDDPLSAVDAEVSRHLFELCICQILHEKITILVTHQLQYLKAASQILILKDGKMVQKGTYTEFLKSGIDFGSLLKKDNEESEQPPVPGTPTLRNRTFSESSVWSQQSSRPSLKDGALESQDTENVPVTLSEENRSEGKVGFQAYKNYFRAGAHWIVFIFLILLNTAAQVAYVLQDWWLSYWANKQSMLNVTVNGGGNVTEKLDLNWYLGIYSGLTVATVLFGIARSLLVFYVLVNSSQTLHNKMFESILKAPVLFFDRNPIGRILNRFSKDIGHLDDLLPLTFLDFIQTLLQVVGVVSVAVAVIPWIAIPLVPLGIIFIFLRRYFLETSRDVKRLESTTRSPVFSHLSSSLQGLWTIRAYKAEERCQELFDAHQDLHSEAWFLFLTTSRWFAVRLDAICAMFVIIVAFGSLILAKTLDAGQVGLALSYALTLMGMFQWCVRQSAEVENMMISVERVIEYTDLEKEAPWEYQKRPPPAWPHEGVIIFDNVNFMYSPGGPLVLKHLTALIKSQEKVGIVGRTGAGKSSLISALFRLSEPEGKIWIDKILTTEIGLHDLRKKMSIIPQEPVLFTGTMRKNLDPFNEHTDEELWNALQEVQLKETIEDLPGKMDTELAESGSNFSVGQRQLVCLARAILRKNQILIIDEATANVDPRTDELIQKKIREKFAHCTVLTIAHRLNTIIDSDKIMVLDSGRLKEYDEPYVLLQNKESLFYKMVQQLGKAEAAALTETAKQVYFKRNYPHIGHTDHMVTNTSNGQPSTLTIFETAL

[3] = molecular target: T2, Broad substrate specificity ATP-binding cassette transporter ABCG2 (Homo sapiens, UniProt Q9UNQ0); assay: Inhibition of BCRP in 7 mW/cm'2 irradiated human M14 cells assessed as reduction in BCRP ATPase activity at 5 uM measured after 20 mins by spectrophotometric method
T2 sequence (Q9UNQ0 whole entry): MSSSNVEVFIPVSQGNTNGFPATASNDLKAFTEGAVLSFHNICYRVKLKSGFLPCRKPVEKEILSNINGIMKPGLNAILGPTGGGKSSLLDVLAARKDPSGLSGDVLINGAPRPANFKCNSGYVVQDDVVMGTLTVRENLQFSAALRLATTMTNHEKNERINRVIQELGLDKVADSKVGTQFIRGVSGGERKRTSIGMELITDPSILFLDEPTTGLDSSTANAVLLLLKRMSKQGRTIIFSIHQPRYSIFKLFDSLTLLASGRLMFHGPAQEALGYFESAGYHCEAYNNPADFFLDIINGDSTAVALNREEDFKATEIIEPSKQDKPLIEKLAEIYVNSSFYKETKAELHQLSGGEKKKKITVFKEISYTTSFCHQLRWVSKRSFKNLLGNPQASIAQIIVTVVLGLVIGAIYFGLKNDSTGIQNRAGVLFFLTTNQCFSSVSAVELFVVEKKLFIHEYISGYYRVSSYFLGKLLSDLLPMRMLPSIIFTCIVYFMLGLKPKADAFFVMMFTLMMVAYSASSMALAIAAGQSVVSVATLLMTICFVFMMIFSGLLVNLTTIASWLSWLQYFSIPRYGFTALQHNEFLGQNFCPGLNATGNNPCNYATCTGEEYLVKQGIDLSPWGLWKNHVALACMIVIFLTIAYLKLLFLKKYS
Procedure, shortened: (§2)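 M14 melanoma cells held 20 min at room temperature in PBS under 400 nm light (7 mW/cm2) with 5 μM compound, alone or with equimolar doxorubicin. Transporter ATPase activity then measured; n = 3.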

[4] = molecular target: Multidrug resistance-associated protein 1 (Homo sapiens, UniProt P33527); assay: Inhibition of MRP1 in 7 mW/cm'2 irradiated human M14 cells assessed as reduction in MRP1 ATPase activity at 5 uM measured after 20 mins by spectrophotometric method; procedure, shortened: as §2
[5] = molecular target: T1, ATP-binding cassette sub-family C member 4; assay: Inhibition of MRP4 in 7 mW/cm'2 irradiated human M14 cells assessed as reduction in MRP4 ATPase activity at 5 uM measured after 20 mins by spectrophotometric method; procedure, shortened: as §2
H9c2 [6] = assay: Cytotoxicity against 7 mW/cm'2 irradiated rat H9c2 cells at 5 uM measured after 20 mins by spectrophotometric method; assay type: cell-based; conditions: h9c2, 20 min
Procedure, shortened: (§3)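 Human fibroblasts or rat H9c2 cardiomyocytes kept 20 min at room temperature in PBS, either in the dark or irradiated at λexc 400 nm, 7 mW/cm2, with or without 5 μM test agent. Cytotoxicity measured in triplicate; means ± SD, n = 3.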

[7] = molecular target: T2, Broad substrate specificity ATP-binding cassette transporter ABCG2; assay: Inhibition of BCRP in 7 mW/cm'2 irradiated human M14 cells assessed as nitration of tyrosine in BCRP at 5 uM measured after 20 mins by immunoblotting; procedure, shortened: as §1
H9c2 [8] = assay: Dark toxicity against rat H9c2 cells at 5 uM measured after 20 mins by spectrophotometric method; assay type: cell-based; conditions: h9c2, 20 min; procedure, shortened: as §3

Multidrug resistance-associated protein 1, sequence (P33527 whole entry): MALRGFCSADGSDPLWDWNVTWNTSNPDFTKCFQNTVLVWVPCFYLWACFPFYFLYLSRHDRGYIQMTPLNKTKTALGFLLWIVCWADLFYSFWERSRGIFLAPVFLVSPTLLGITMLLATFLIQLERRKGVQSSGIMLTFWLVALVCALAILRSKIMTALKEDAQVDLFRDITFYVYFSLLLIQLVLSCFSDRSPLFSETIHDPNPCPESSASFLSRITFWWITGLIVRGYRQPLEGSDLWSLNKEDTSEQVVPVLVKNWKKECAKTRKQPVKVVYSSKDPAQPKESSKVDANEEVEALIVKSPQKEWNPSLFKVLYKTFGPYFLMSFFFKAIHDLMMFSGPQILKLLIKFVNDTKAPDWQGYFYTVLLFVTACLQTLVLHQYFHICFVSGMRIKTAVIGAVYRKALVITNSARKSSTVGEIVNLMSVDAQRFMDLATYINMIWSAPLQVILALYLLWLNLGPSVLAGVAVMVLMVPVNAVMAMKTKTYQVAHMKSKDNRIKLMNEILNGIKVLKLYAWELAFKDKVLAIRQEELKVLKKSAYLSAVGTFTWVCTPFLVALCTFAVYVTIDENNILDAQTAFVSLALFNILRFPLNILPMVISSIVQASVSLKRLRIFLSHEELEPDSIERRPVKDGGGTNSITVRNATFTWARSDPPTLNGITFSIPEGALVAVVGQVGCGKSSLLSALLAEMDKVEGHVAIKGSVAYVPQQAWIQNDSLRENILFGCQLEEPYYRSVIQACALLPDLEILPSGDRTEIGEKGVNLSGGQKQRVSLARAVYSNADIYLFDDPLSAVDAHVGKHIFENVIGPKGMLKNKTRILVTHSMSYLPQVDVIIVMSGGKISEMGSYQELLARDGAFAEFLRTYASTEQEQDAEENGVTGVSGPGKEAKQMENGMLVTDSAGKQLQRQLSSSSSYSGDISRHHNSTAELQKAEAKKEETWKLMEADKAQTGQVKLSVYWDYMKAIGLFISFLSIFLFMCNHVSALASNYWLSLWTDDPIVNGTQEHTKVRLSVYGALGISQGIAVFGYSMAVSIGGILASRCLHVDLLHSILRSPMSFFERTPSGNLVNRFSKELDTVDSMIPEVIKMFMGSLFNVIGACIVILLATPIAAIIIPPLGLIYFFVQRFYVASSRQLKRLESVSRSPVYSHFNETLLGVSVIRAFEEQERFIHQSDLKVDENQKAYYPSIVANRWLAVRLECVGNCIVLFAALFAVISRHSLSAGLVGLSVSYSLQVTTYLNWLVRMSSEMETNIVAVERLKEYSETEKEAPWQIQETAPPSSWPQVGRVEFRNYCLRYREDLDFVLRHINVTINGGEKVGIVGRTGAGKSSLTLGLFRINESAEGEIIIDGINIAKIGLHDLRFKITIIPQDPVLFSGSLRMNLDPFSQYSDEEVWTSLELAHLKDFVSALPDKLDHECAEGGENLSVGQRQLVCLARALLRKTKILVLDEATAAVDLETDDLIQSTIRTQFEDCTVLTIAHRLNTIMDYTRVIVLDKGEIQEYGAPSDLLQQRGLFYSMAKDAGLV

Row | Structure (SMILES) | Activity [1] | inhibition (Homo sapiens) | inhibition (INH) [2] | inhibition (INH) [3] | inhibition (INH) [4] | inhibition (INH) [5] | Activity (H9c2 [6]) | inhibition (INH) [7] | Activity (H9c2 [8])
1 | COc1cccc2c1C(=O)c1c(O)c3c(c(O)c1C2=O)C[C@@](O)(C(=O)COC(=O)c1ccc(C(=O)NCCCNc2ccc([N+](=O)[O-])c(C(F)(F)F)c2)cc1)C[C@@H]3O[C@H]1C[C@H](N)[C@H](O)[C@H](C)O1.Cl | Active | Active | Active | Active | Active | Active | Non-Toxic | Active | Non-Toxic
2 | NCCCNc1ccc([N+](=O)[O-])c(C(F)(F)F)c1 | Active | Active | Active | Active | Active | Active | Non-Toxic | Active | Non-Toxic
